Data as given in ChEMBL document CHEMBL3112499, “Identification of potent CNS-penetrant thiazolidinones as novel CGRP receptor antagonists” (Bioorg Med Chem Lett, 2014).

Tests used:
[1] = molecular target: T1, Calcitonin gene-related peptide type 1 receptor (Homo sapiens, UniProt O60894+Q16602); experiment: Antagonist activity at CGRP receptor in human SK-N-MC cells assessed as inhibition of CGRP-stimulated cAMP production preincubated for 30 mins followed by CGRP addition measured after 3 hrs by beta-lactamase reporter gene-based FRET assay; format: functional, cell-based
In short: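 SK-N-MC cells (endogenous CGRP receptor) transduced with retroviral cAMP-responsive-promoter β-lactamase reporter; 30,000 cells/well grown overnight in MEM+10% FBS, 37 °C, 5% CO2. Medium swapped to MEM+1% FBS with compound, 30 min pre-incubation; CGRP added (final 200 pM), 3 h at 37 °C. CCF4/AM FRET substrate added, 2 h at room temperature, fluorescence read; n ≥ 3.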

[2] = molecular target: T1, Calcitonin gene-related peptide type 1 receptor; experiment: Displacement of [125I]CGRP from CGRP receptor in human SK-N-MC cell membranes preincubated for 30 mins followed by radioligand addition measured after 2 hrs by liquid scintillation counting
[3] = Clearance in iv dosed rat; format: ADME, organism-based; settings: in vivo
Rattus norvegicus [4] = experiment: AUC in po dosed rat; format: ADME, organism-based, Plasma; settings: in vivo
[5] = Oral bioavailability in rat; format: ADME, organism-based; settings: in vivo
[6] = Ratio of drug level in brain to plasma in rat administered as iv bolus measured after 0.25 to 1 hr post dosing; format: ADME, organism-based; settings: brain and plasma, read-out: BPR
In short: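 Rats given an iv bolus; brain and plasma levels taken at 0.25 or 1 h post-dose to give the brain/plasma ratio; mean of n = 3.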

Rattus norvegicus [7] = experiment: Cmax in po dosed rat; format: ADME, organism-based; parameters: route oral; settings: in vivo
Rattus norvegicus [8] = experiment: Cmax in rat at 10 mg/kg, po; format: ADME, organism-based; parameters: dose 10 mg/kg, route oral; settings: in vivo
In short: (§1)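 Rats dosed orally at 10 mg/kg, in suspension vehicle or in 40% PEG400/10% TPGS/water depending on compound; mean of n = 3.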

Rattus norvegicus [9] = experiment: AUC in rat at 10 mg/kg, po; format: ADME, organism-based, Plasma; parameters: dose 10 mg/kg, route oral; settings: in vivo; in short: as §1
Rattus norvegicus [10] = experiment: Oral bioavailability in rat at 10 mg/kg; format: ADME, organism-based; settings: in vivo; in short: as §1
Rattus norvegicus [11] = experiment: AUC in rat at 30 mg/kg, po; format: ADME, organism-based, Plasma; parameters: dose 30 mg/kg, route oral; settings: in vivo
In short: (§2)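 Rats dosed at 30 mg/kg in 10% TPGS suspension; mean of n = 3.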

Rattus norvegicus [12] = experiment: Cmax in rat at 30 mg/kg, po; format: ADME, organism-based; parameters: dose 30 mg/kg, route oral; settings: in vivo; in short: as §2
Rattus norvegicus [13] = experiment: Oral bioavailability in rat at 30 mg/kg; format: ADME, organism-based; settings: in vivo; in short: as §2

T1 sequence (Q16602 whole entry, one chain of several): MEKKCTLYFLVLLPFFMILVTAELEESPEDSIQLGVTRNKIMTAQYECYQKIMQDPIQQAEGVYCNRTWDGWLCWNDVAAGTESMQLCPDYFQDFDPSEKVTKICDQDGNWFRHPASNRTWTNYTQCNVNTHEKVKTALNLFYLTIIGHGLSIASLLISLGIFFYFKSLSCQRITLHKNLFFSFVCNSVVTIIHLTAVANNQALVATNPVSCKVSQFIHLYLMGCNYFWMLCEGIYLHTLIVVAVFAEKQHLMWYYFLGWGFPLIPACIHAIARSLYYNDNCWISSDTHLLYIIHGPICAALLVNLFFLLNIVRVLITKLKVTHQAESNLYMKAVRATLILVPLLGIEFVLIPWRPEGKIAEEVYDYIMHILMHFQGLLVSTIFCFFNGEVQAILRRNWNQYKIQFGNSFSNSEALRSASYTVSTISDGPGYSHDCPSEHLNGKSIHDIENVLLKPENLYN

## CN1C(=O)C(CC(=O)N2CCC(N3Cc4ccccc4NC3=O)CC2)SC1c1ccccc1 (configuration not stated)
[1]
  IC50: 4470 nM
[2]
  Ki: 203 nM

## NCCCC[C@H](NC(=O)[C@@H](Cc1cc(Br)c(O)c(Br)c1)NC(=O)N1CCC(N2Cc3ccccc3NC2=O)CC1)C(=O)N1CCN(c2ccncc2)CC1 [OLCEGEPANT]
[3]
  clearance: 65 mL/min/kg
Rattus norvegicus [4]
  AUC: 260 ng·h/mL
[5]
  bioavailability: < 1%
[6]
  Kp: < 0.03
Rattus norvegicus [7]
  Cmax: 870 ng/mL

## CC(C)(C)CCN1C(=O)C(CC(=O)N2CCC(N3Cc4ccccc4NC3=O)CC2)SC1c1ccccc1-n1cccn1 (configuration not stated)
[1]
  IC50: 62 nM
[2]
  Ki: 40 nM

## CC(C)(C)CCN1C(=O)C(CC(=O)N2CCC(N3Cc4ccccc4NC3=O)CC2)SC1c1ccccc1-c1ccncc1 (configuration not stated)
[1]
  IC50: 99 nM
[2]
  Ki: 20 nM

## CC(C)(C)CCN1C(=O)C(CC(=O)N2CCC(N3Cc4ccccc4NC3=O)CC2)SC1c1ccccc1-n1ccnc1 (configuration not stated)
[1]
  IC50: 86 nM
[2]
  Ki: 7 nM

## CC(C)(C)CCN1C(=O)C(CC(=O)N2CCC(N3Cc4ccccc4NC3=O)CC2)SC1c1ccccc1N1CCC(O)CC1 (configuration not stated)
[1]
  IC50: 44 nM
[2]
  Ki: 18 nM

## CCN1CCN(c2c(F)cccc2C2SC(CC(=O)N3CCC(N4CCc5ccccc5NC4=O)CC3)C(=O)N2CCC(C)(C)C)CC1 (configuration not stated)
[1]
  IC50: 2 nM
[2]
  Ki: 0.07 nM

## CC(C)(C)CCN1C(=O)C(CC(=O)N2CCC(N3Cc4ccccc4NC3=O)CC2)SC1c1ccccc1N1CCOCC1 (configuration not stated)
[1]
  IC50: 160 nM
[2]
  Ki: 52 nM

## CC(C)CCN(Cc1cc(Br)c(O)c(Br)c1)C(=O)CCC(=O)N1CCC(N2Cc3ccccc3NC2=O)CC1
[1]
  IC50: 740 nM
[2]
  Ki: 282 nM

## CC(C)(C)CCN1C(=O)C(CC(=O)N2CCC(N3Cc4ccccc4NC3=O)CC2)SC1c1ccccc1N1CCN(CCO)CC1 (configuration not stated)
[1]
  IC50: 36 nM
[2]
  Ki: 8 nM

## O=C(CC1SC(c2ccccc2)N(CC2CCCO2)C1=O)N1CCC(N2Cc3ccccc3NC2=O)CC1 (configuration not stated)
[1]
  IC50: 520 nM
[2]
  Ki: 68 nM

## O=C(CC1SC(c2ccccc2)N(CC(F)(F)F)C1=O)N1CCC(N2Cc3ccccc3NC2=O)CC1 (configuration not stated)
[1]
  IC50: 4540 nM
[2]
  Ki: 763 nM

## O=C(CC1SC(c2ccccc2)N(CC2CC2)C1=O)N1CCC(N2Cc3ccccc3NC2=O)CC1 (configuration not stated)
[1]
  IC50: 840 nM
[2]
  Ki: 45 nM

## O=C(N[C@@H]1CC[C@@H](c2cccc(F)c2F)CN(CC(F)(F)F)C1=O)N1CCC(n2c(=O)[nH]c3ncccc32)CC1 [TELCAGEPANT]
Rattus norvegicus [8]
  Cmax: 550 ng/mL
Rattus norvegicus [9]
  AUC: 3320 ng·h/mL
[6]
  Kp: 0.03
Rattus norvegicus [10]
  F: 45%

## CN1CCN(c2cc(F)ccc2C2SC(CC(=O)N3CCC(N4CCc5ccccc5NC4=O)CC3)C(=O)N2CCC(C)(C)C)CC1 (configuration not stated)
[1]
  IC50: 84 nM
[2]
  Ki: 14 nM

## CCN(CC)CCN1C(=O)C(CC(=O)N2CCC(N3Cc4ccccc4NC3=O)CC2)SC1c1ccccc1 (configuration not stated)
[1]
  IC50: 4880 nM
[2]
  Ki: 303 nM

## CC(C)CN1C(=O)C(CC(=O)N2CCC(N3Cc4ccccc4NC3=O)CC2)SC1c1ccccc1 (configuration not stated)
[1]
  IC50: 370 nM
[2]
  Ki: 32 nM

## CN1CCN(c2ccccc2C2SC(CC(=O)N3CCC(N4Cc5ccccc5NC4=O)CC3)C(=O)N2CCC(C)(C)C)CC1 (configuration not stated)
Rattus norvegicus [11]
  AUC: 1600 ng·h/mL
Rattus norvegicus [12]
  Cmax: 260 ng/mL
Rattus norvegicus [13]
  F: 53%

## O=C(CC1SC(c2ccccc2)N(c2ccccc2)C1=O)N1CCC(N2Cc3ccccc3NC2=O)CC1 (configuration not stated)
[1]
  IC50: 2940 nM
[2]
  Ki: 806 nM

## CC(C)(C)CCN1C(=O)C(CC(=O)N2CCC(N3CCc4ccccc4NC3=O)CC2)SC1c1ccccc1N1CCNCC1 (configuration not stated)
[1]
  IC50: 33 nM
[2]
  Ki: 1 nM

## CC(C)(C)CCN1C(=O)C(CC(=O)N2CCC(N3Cc4ccccc4NC3=O)CC2)SC1c1ccc(F)cc1F (configuration not stated)
[1]
  IC50: 190 nM
[2]
  Ki: 30 nM

## CC(C)(C)CCN1C(=O)C(CC(=O)N2CCC(N3Cc4ccccc4NC3=O)CC2)SC1c1ccccc1-c1cccnc1 (configuration not stated)
[1]
  IC50: 88 nM
[2]
  Ki: 22 nM

## O=C(CC1SC(c2ccccc2)N(CCc2ccccn2)C1=O)N1CCC(N2Cc3ccccc3NC2=O)CC1 (configuration not stated)
[1]
  IC50: 1370 nM
[2]
  Ki: 202 nM

## O=C(CC1SC(c2ccccc2)N(C2CCCCC2)C1=O)N1CCC(N2Cc3ccccc3NC2=O)CC1 (configuration not stated)
[1]
  IC50: 710 nM
[2]
  Ki: 88 nM

## CC(C)N1C(=O)C(CC(=O)N2CCC(N3Cc4ccccc4NC3=O)CC2)SC1c1ccccc1 (configuration not stated)
[1]
  IC50: 1500 nM
[2]
  Ki: 115 nM

## CC(C)(C)CCN1C(=O)C(CC(=O)N2CCC(N3Cc4ccccc4NC3=O)CC2)SC1c1ccccc1F (configuration not stated)
[1]
  IC50: 180 nM
[2]
  Ki: 54 nM

## CCCCN1CCN(c2ccccc2C2SC(CC(=O)N3CCC(N4Cc5ccccc5NC4=O)CC3)C(=O)N2CCC(C)(C)C)CC1 (configuration not stated)
[1]
  IC50: 44 nM
[2]
  Ki: 3 nM

## CN1CCN(c2ccc(F)cc2C2SC(CC(=O)N3CCC(N4CCc5ccccc5NC4=O)CC3)C(=O)N2CCC(C)(C)C)CC1 (configuration not stated)
[1]
  IC50: 72 nM
[2]
  Ki: 14 nM

## CN1CCN(c2c(F)cccc2C2SC(CC(=O)N3CCC(N4CCc5ccccc5NC4=O)CC3)C(=O)N2CCC(C)(C)C)CC1 (configuration not stated)
[1]
  IC50: 3 nM
[2]
  Ki: 0.5 nM

## COCCN1C(=O)C(CC(=O)N2CCC(N3Cc4ccccc4NC3=O)CC2)SC1c1ccccc1 (configuration not stated)
[1]
  IC50: 1220 nM
[2]
  Ki: 124 nM

## CC(C)(C)CN1C(=O)C(CC(=O)N2CCC(N3Cc4ccccc4NC3=O)CC2)SC1c1ccccc1 (configuration not stated)
[1]
  IC50: 250 nM
[2]
  Ki: 9 nM

## CC(C)(C)CCN1C(=O)C(CC(=O)N2CCC(N3Cc4ccccc4NC3=O)CC2)SC1c1cccc(F)c1F (configuration not stated)
[1]
  IC50: 210 nM
[2]
  Ki: 118 nM

## CC(C)(C)CCN1C(=O)C(CC(=O)N2CCC(N3Cc4ccccc4NC3=O)CC2)SC1c1ccccc1N1CCNCC1 (configuration not stated)
[1]
  IC50: 60 nM
[2]
  Ki: 2 nM

## CC(C)CCN1C(=O)C(CC(=O)N2CCC(N3Cc4ccccc4NC3=O)CC2)SC1c1ccccc1 (racemic)
[1]
  IC50: 370 nM
[2]
  Ki: 32 nM

## CC(C)(C)N1C(=O)C(CC(=O)N2CCC(N3Cc4ccccc4NC3=O)CC2)SC1c1ccccc1 (configuration not stated)
[1]
  IC50: 7600 nM
[2]
  Ki: 1880 nM

## CCCCN1C(=O)C(CC(=O)N2CCC(N3Cc4ccccc4NC3=O)CC2)SC1c1ccccc1 (configuration not stated)
[1]
  IC50: 320 nM
[2]
  Ki: 64 nM

## CN1CCN(c2ccccc2C2SC(CC(=O)N3CCC(N4CCc5ccccc5NC4=O)CC3)C(=O)N2CCC(C)(C)C)CC1 (configuration not stated)
[1]
  IC50: 19 nM
[2]
  Ki: 2 nM

## O=C(CC1SC(c2ccccc2)N(Cc2cccnc2)C1=O)N1CCC(N2Cc3ccccc3NC2=O)CC1 (configuration not stated)
[1]
  IC50: 800 nM
[2]
  Ki: 260 nM

## CC(C)(C)CCN1C(=O)C(CC(=O)N2CCC(N3Cc4ccccc4NC3=O)CC2)SC1c1c(F)cccc1F (configuration not stated)
[1]
  IC50: 170 nM
[2]
  Ki: 59 nM

## CC(C)(C)CCN1C(=O)[C@H](CC(=O)N2CCC(N3CCc4ccccc4NC3=O)CC2)S[C@@H]1c1cccc(F)c1N1CCN(C(C)(C)C)CC1
Rattus norvegicus [8]
  Cmax: 410 ng/mL
Rattus norvegicus [9]
  AUC: 530 ng·h/mL
[6]
  Kp: 0.53
Rattus norvegicus [10]
  F: 13%

## CC(C)N1CCN(c2c(F)cccc2C2SC(CC(=O)N3CCC(N4CCc5ccccc5NC4=O)CC3)C(=O)N2CCC(C)(C)C)CC1 (configuration not stated)
[1]
  IC50: 1 nM
Rattus norvegicus [8]
  Cmax: 120 ng/mL
[2]
  Ki: 0.02 nM
Rattus norvegicus [9]
  AUC: 650 ng·h/mL
[6]
  Kp: 1.51
Rattus norvegicus [10]
  F: 32%

## O=C(CC1SC(c2ccccc2)N(C2CC2)C1=O)N1CCC(N2Cc3ccccc3NC2=O)CC1 (configuration not stated)
[1]
  IC50: 5150 nM
[2]
  Ki: 865 nM

## CN1CCN(c2cccc(F)c2C2SC(CC(=O)N3CCC(N4CCc5ccccc5NC4=O)CC3)C(=O)N2CCC(C)(C)C)CC1 (configuration not stated)
[1]
  IC50: 65 nM
[2]
  Ki: 1 nM

## CC(c1ccccc1)N1C(=O)C(CC(=O)N2CCC(N3Cc4ccccc4NC3=O)CC2)SC1c1ccccc1 (configuration not stated)
[1]
  IC50: 940 nM
[2]
  Ki: 297 nM

## O=C(CC1SC(c2ccccc2)N(Cc2ccc(F)cc2)C1=O)N1CCC(N2Cc3ccccc3NC2=O)CC1 (configuration not stated)
[1]
  IC50: 750 nM
[2]
  Ki: 56 nM
